Tested on: Malme-3M
Assay: Growth inhibition of human Malme-3M cells at 10 uM incubated for 48 hrs by sulforhodamine B assay relative to control
Format: functional
Conditions: read-out: GI
In short: (§1)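 NCI one-dose screen. Cells grown in RPMI 1640 with 5% FBS and 2 mM L-glutamine, plated and incubated 24 h at 37 °C, 5% CO2. DMSO-dissolved drug added, then 48 h further incubation. Adherent cells fixed with cold TCA, suspension cells fixed after settling. Stained with 0.4% SRB, absorbance read at 515 nm. Reported as percent growth relative to no-drug control and time-zero cell number.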

| SMILES | inhibition of growth at 10 µM [%] |
| --- | --- |
| COc1cc2nc(-c3ccc(Cl)cc3)cc(OCCCN3CCC(O)CC3)c2cc1OC | 62 |

Tested on: TK-10
Assay: Growth inhibition of human TK-10 cells at 10 uM incubated for 48 hrs by sulforhodamine B assay relative to control
Format: functional
Conditions: read-out: GI
In short: (§2)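 NCI one-dose screen across a 59-line panel. Cells were grown in RPMI 1640 with 5% FBS and 2 mM L-glutamine, plated and pre-incubated 24 h, then exposed to drug for 48 h at 37 °C, 5% CO2. Adherent cells were fixed with cold TCA (10% final), stained with 0.4% SRB in 1% acetic acid and read at 515 nm. Result is percent growth relative to no-drug control and time-zero cell count.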

| SMILES | inhibition of growth at 10 µM [%] |
| --- | --- |
| COc1cc2nc(-c3ccc(Cl)cc3)cc(OCCCN3CCC(O)CC3)c2cc1OC | 62 |

Tested on: MDA-MB-468
Assay: Growth inhibition of human MDA-MB-468 cells at 10 uM incubated for 48 hrs by sulforhodamine B assay relative to control
Format: functional
Conditions: read-out: GI
In short: (§3)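 NCI-60 single-dose screen. Cells were grown in RPMI 1640 with 5% FBS and 2 mM L-glutamine and plated 24 h before drug addition. Compound was added at one concentration in DMSO-derived medium and incubated for 48 h at 37 °C in 5% CO2. Read-out was SRB protein stain at 515 nm. Result is percent growth versus the no-drug control and the time-zero cell count; values below 0 indicate lethality.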

| SMILES | inhibition of growth at 10 µM [%] |
| --- | --- |
| COc1cc2nc(-c3ccc(Cl)cc3)cc(OCCCN3CCC(O)CC3)c2cc1OC | 62 |

Tested on: OVCAR-5
Assay: Growth inhibition of human OVCAR-5 cells at 10 uM incubated for 48 hrs by sulforhodamine B assay relative to control
Format: functional
Conditions: read-out: GI
In short: as §1

| SMILES | inhibition of growth at 10 µM [%] |
| --- | --- |
| COc1cc2nc(-c3ccc(Cl)cc3)cc(OCCCN3CCC(O)CC3)c2cc1OC | 62 |

Tested on: HOP-92
Assay: Growth inhibition of human HOP-92 cells at 10 uM incubated for 48 hrs by sulforhodamine B assay relative to control
Format: functional
Conditions: read-out: GI
In short: as §3

| SMILES | inhibition of growth at 10 µM [%] |
| --- | --- |
| COc1cc2nc(-c3ccc(Cl)cc3)cc(OCCCN3CCC(O)CC3)c2cc1OC | 62 |

Tested on: EKVX
Assay: Growth inhibition of human EKVX cells at 10 uM incubated for 48 hrs by sulforhodamine B assay relative to control
Format: functional
Conditions: read-out: GI
In short: as §3

| SMILES | inhibition of growth at 10 µM [%] |
| --- | --- |
| COc1cc2nc(-c3ccc(Cl)cc3)cc(OCCCN3CCC(O)CC3)c2cc1OC | 62 |

Tested on: SW-620
Assay: Growth inhibition of human SW-620 cells at 10 uM incubated for 48 hrs by sulforhodamine B assay relative to control
Format: functional
Conditions: read-out: GI
In short: as §2

| SMILES | inhibition of growth at 10 µM [%] |
| --- | --- |
| COc1cc2nc(-c3ccc(Cl)cc3)cc(OCCCN3CCC(O)CC3)c2cc1OC | 62 |

Tested on: Hs-578T
Assay: Growth inhibition of human HS-578T cells at 10 uM incubated for 48 hrs by sulforhodamine B assay relative to control
Format: functional
Conditions: read-out: GI
In short: as §3

| SMILES | inhibition of growth at 10 µM [%] |
| --- | --- |
| COc1cc2nc(-c3ccc(Cl)cc3)cc(OCCCN3CCC(O)CC3)c2cc1OC | 62 |

Tested on: SNB-19
Assay: Growth inhibition of human SNB-19 cells at 10 uM incubated for 48 hrs by sulforhodamine B assay relative to control
Format: functional
Conditions: read-out: GI
In short: as §1

| SMILES | inhibition of growth at 10 µM [%] |
| --- | --- |
| COc1cc2nc(-c3ccc(Cl)cc3)cc(OCCCN3CCC(O)CC3)c2cc1OC | 62 |

Tested on: K562
Assay: Growth inhibition of human K562 cells at 10 uM incubated for 48 hrs by sulforhodamine B assay relative to control
Format: functional
Conditions: read-out: GI
In short: as §3

| SMILES | inhibition of growth at 10 µM [%] |
| --- | --- |
| COc1cc2nc(-c3ccc(Cl)cc3)cc(OCCCN3CCC(O)CC3)c2cc1OC | 62 |

Tested on: PC-3
Assay: Growth inhibition of human PC-3 cells at 10 uM incubated for 48 hrs by sulforhodamine B assay relative to control
Format: functional
Conditions: read-out: GI
In short: as §1

| SMILES | inhibition of growth at 10 µM [%] |
| --- | --- |
| COc1cc2nc(-c3ccc(Cl)cc3)cc(OCCCN3CCC(O)CC3)c2cc1OC | 62 |

Tested on: NCI/ADR-RES
Assay: Growth inhibition of human NCI/ADR-RES cells at 10 uM incubated for 48 hrs by sulforhodamine B assay relative to control
Format: functional
Conditions: read-out: GI
In short: as §1

| SMILES | inhibition of growth at 10 µM [%] |
| --- | --- |
| COc1cc2nc(-c3ccc(Cl)cc3)cc(OCCCN3CCC(O)CC3)c2cc1OC | 62 |

Tested on: SF-268
Assay: Growth inhibition of human SF-268 cells at 10 uM incubated for 48 hrs by sulforhodamine B assay relative to control
Format: functional
Conditions: read-out: GI
In short: as §1

| SMILES | inhibition of growth at 10 µM [%] |
| --- | --- |
| COc1cc2nc(-c3ccc(Cl)cc3)cc(OCCCN3CCC(O)CC3)c2cc1OC | 62 |

Tested on: OVCAR-8
Assay: Growth inhibition of human OVCAR-8 cells at 10 uM incubated for 48 hrs by sulforhodamine B assay relative to control
Format: functional
Conditions: read-out: GI
In short: as §1

| SMILES | inhibition of growth at 10 µM [%] |
| --- | --- |
| COc1cc2nc(-c3ccc(Cl)cc3)cc(OCCCN3CCC(O)CC3)c2cc1OC | 62 |

Tested on: HOP-62
Assay: Growth inhibition of human HOP-62 cells at 10 uM incubated for 48 hrs by sulforhodamine B assay relative to control
Format: functional
Conditions: read-out: GI
In short: as §3

| SMILES | inhibition of growth at 10 µM [%] |
| --- | --- |
| COc1cc2nc(-c3ccc(Cl)cc3)cc(OCCCN3CCC(O)CC3)c2cc1OC | 62 |

Tested on: SR
Assay: Growth inhibition of human SR cells at 10 uM incubated for 48 hrs by sulforhodamine B assay relative to control
Format: functional
Conditions: read-out: GI
In short: as §1

| SMILES | inhibition of growth at 10 µM [%] |
| --- | --- |
| COc1cc2nc(-c3ccc(Cl)cc3)cc(OCCCN3CCC(O)CC3)c2cc1OC | 62 |

Tested on: BT-549
Assay: Growth inhibition of human BT-549 cells at 10 uM incubated for 48 hrs by sulforhodamine B assay relative to control
Format: functional
Conditions: read-out: GI
In short: as §3

| SMILES | inhibition of growth at 10 µM [%] |
| --- | --- |
| COc1cc2nc(-c3ccc(Cl)cc3)cc(OCCCN3CCC(O)CC3)c2cc1OC | 62 |

Tested on: SK-MEL-28
Assay: Growth inhibition of human SK-MEL-28 cells at 10 uM incubated for 48 hrs by sulforhodamine B assay relative to control
Format: functional
Conditions: read-out: GI
In short: as §1

| SMILES | inhibition of growth at 10 µM [%] |
| --- | --- |
| COc1cc2nc(-c3ccc(Cl)cc3)cc(OCCCN3CCC(O)CC3)c2cc1OC | 62 |

From ChEMBL document CHEMBL4732237, “Discovery of 4-alkoxy-2-aryl-6,7-dimethoxyquinolines as a new class of topoisomerase I inhibitors endowed with potent in vitro anticancer activity” (2021)
